Assay results published in ChEMBL document CHEMBL1156262, “Substituted benzothiophene or benzofuran derivatives as a novel class of bone morphogenetic protein-2 up-regulators: synthesis, structure-activity relationships, and preventive bone loss efficacies in senescence accelerated mice (SAMP6) and ovariectomized rats” (J Med Chem, 2010).
Active and inactive are the calls of the source. The rule behind the calls is not given here.

Key:
Mus musculus [1] = assay: Induction of bone formation in SAMP6 mouse right femora assessed as average osteoid width at 30 mg/kg/day, po measured after 3 months by bone histomorphometry; type: functional
In short: (§1)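 SAMP6 mice, 5 months old, n = 5 per group (3 male, 2 female), randomized by initial BMD. Given compound in 0.5% methylcellulose by gavage daily for 3 months. Proximal third of the right femur fixed in 4% paraformaldehyde, cut as undecalcified sections, and scored by image analysis for histomorphometry.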

Rattus norvegicus [2] = assay: Toxicity in rat assessed as pathological increase in body weight at 150 mg/kg/day, po after 3 months; type: organism-based; design: route oral; settings: in vivo
In short: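 Female rats (n = 7) were dosed orally once daily at 150 (mg/kg)/day for 3 months. Body weight, behaviour and fur were observed throughout. At the end, hearts, livers, spleens, lungs and kidneys were sectioned for histological examination of pathological changes.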

Rattus norvegicus [3] = assay: Toxicity in rat assessed as pathological changes in spleen at 150 mg/kg/day, po after 3 months by histomorphology; type: organism-based; design: route oral; settings: in vivo
In short: (§2)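 Rats, n = 7, given oral doses of 150 mg/kg/day for 3 months. Heart, liver, spleen, lung and kidney examined histologically for pathological change.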

Rattus norvegicus [4] = assay: Induction of bone formation in ovariectomized rat assessed as increase in trabecular bone volume percentage at 15 mg/kg/day, po after 3 months; type: functional, organism-based; settings: Trabecula
In short: (§3)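 Female rats (205–235 g) randomized by body weight, n = 7 per group: sham, ovariectomized with vehicle, ovariectomized with raloxifene 5 mg/kg/day, and ovariectomized with compound at 7.5, 15 or 30 mg/kg/day. All dosing oral for 3 months. Undecalcified proximal tibia sections analysed by histomorphometry, with comparisons against the sham and ovariectomized groups.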

Rattus norvegicus [5] = assay: Prevention of bone loss in ovariectomized rat assessed as increase in number, thickness, area and connectivity of trabecula at 15 mg/kg/day, po after 3 months by histomorphometry Leica Qwin image analysis; type: functional, organism-based; in short: as §3
Rattus norvegicus [6] = assay: Toxicity in rat assessed as pathological changes in kidney at 150 mg/kg/day, po after 3 months by histomorphology; type: organism-based; design: route oral; settings: in vivo; in short: as §2
Mus musculus [7] = assay: Induction of bone mineral density in SAMP6 mouse assessed as spine BMD at 30 mg/kg/day, po measured first 2 months; type: functional, organism-based
In short: (§4)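 SAMP6 mice, 5 months old, n = 5 per group, given compound in 0.5% methylcellulose by gavage daily. Dual-energy X-ray absorptiometry under pentobarbital anaesthesia (50 mg/kg ip), animals prone, at 0, 4, 8 and 12 weeks of treatment. Regions of interest were whole body, spine and left hind leg.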

Mus musculus [8] = assay: Toxicity in SAMP6 mouse assessed as pathological changes in heart at 30 mg/kg/day, po after 3 months by histomorphology; type: organism-based; design: route oral; settings: in vivo
In short: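 SAMP6 mice, n = 5 per group, dosed orally at 30 mg/kg/day in 0.5% methylcellulose for 3 months. Heart, liver, spleen, lung and kidney harvested, weighed and examined histologically. Organ/body weight indexes, body weight, and 24 h water and food intake (g/g body weight) compared with vehicle controls.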

Mus musculus [9] = assay: Induction of bone formation in SAMP6 mouse right femora assessed as trabecular bone volume percentage at 30 mg/kg/day, po measured after 3 months by bone histomorphometry; type: functional, Trabecula; in short: as §1
Mus musculus [10] = assay: Induction of bone mineral density in SAMP6 mouse assessed as whole body BMD at 10 mg/kg/day, po measured after 1 month; type: functional, organism-based; settings: 30 mg/kg, in the assay text read “30 mg/kg/day” for “10 mg/kg/day”; in short: as §4
Rattus norvegicus [11] = assay: Prevention of bone loss in po dosed ovariectomized rat assessed as increase in number, thickness, area and connectivity of trabecula after 3 months by histomorphometry Leica Qwin image analysis; type: functional, organism-based; in short: as §3

Q: With CC(=O)c1cc2ccccc2s1 as the molecule, how does the Activity (Mus musculus [1]) read?
A: Its Activity is 5.55 µm.

Q: And the Activity (Rattus norvegicus [2])?
A: The Activity was “Non-toxic”.

Q: And the Activity (Rattus norvegicus [3])?
A: The Activity was “Non-toxic”.

Q: And the Activity (Rattus norvegicus [4])?
A: The Activity was “Active”.

Q: What about the Activity (Rattus norvegicus [5]) of the same molecule?
A: The Activity was “Active”.

Q: What about the Activity (Rattus norvegicus [6]) of the same molecule?
A: Its Activity is “Non-toxic”.

Q: What about the Activity (Mus musculus [7]) of the same molecule?
A: Its Activity is “Active”.

Q: And the Activity (Mus musculus [8])?
A: The Activity was “Non-toxic”.

Q: And the Activity (Mus musculus [9])?
A: The Activity was 4.95%.

Q: And the Activity (Mus musculus [10])?
A: The Activity was “Active”.

Q: And the Activity (Rattus norvegicus [11])?
A: The Activity was “Dose-dependent effect”.
